Test results from ChEMBL document CHEMBL1123801, “Synthesis and antifungal activity of new 1-vinylimidazoles” (1987).
≈ marks a conversion by molar mass, not a printed value.

Legend:
Format in all cases: functional
Aspergillus fumigatus = assay: Minimum inhibitory concentration (MIC) against Aspergillus fumigatus
How it was run: (§1)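 Broth microdilution in Sabouraud's glucose broth. Final inocula 1×10^5 cells/mL for the yeast (C. albicans) and 1×10^5 conidia/mL for the mold (A. fumigatus) and the dermatophyte (T. asteroides). MIC read as the fungistatic end point. Lowest value of duplicated experiments.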

Candida albicans = assay: Minimum inhibitory concentration (MIC) against Candida albicans; how it was run: as §1
Trichophyton benhamiae = assay: Minimum inhibitory concentration against Trichophyton asteroides; how it was run: as §1

| Compound | MIC (Aspergillus fumigatus) | MIC (Candida albicans) | MIC (Trichophyton benhamiae) |
| --- | --- | --- | --- |
| C=C(c1cc(Cl)ccc1OCc1ccc(C(=O)OC)cc1)n1ccnc1 | 6.2 µg/mL (≈ 16.8 µM) | 25 µg/mL (≈ 67.8 µM) | 0.1 µg/mL (≈ 0.271 µM) |
| CC(C)=C(c1cc(Cl)ccc1OCc1ccc(Cl)c(Cl)c1)n1ccnc1 | 6.2 µg/mL (≈ 15.2 µM) | 12.5 µg/mL (≈ 30.7 µM) | 3.1 µg/mL (≈ 7.6 µM) |
| CC(C)=C(c1ccccc1OCCCOc1ccccc1)n1ccnc1 | 6.2 µg/mL (≈ 17.8 µM) | 25 µg/mL (≈ 71.7 µM) | 3.1 µg/mL (≈ 8.9 µM) |
| C=C(c1cc(Cl)ccc1OC(C)c1ccsc1)n1ccnc1 (stereo not given) | 3.1 µg/mL (≈ 9.37 µM) | 12.5 µg/mL (≈ 37.8 µM) | 0.1 µg/mL (≈ 0.302 µM) |
| CCC=C(c1cc(Cl)ccc1OCc1ccc(Cl)cc1Cl)n1ccnc1 | 0.8 µg/mL (≈ 1.96 µM) | 12.5 µg/mL (≈ 30.7 µM) | 0.2 µg/mL (≈ 0.491 µM) |
| C=C(c1cc(Cl)cc(Cl)c1OCc1ccsc1)n1ccnc1 | 100 µg/mL (≈ 285 µM) | > 100 µg/mL | 6.2 µg/mL (≈ 17.7 µM) |
| C=C(c1ccccc1OCc1ccccc1Cl)n1ccnc1 | 0.8 µg/mL (≈ 2.57 µM) | 6.2 µg/mL (≈ 19.9 µM) | 0.1 µg/mL (≈ 0.322 µM) |
| C=C(c1ccccc1OC(C)c1ccc(Cl)cc1)n1ccnc1 (stereo not given) | 6.2 µg/mL (≈ 19.1 µM) | 3.1 µg/mL (≈ 9.54 µM) | 0.1 µg/mL (≈ 0.308 µM) |
| C=C(c1cc(Cl)ccc1OCc1ccsc1Cl)n1ccnc1 | 6.2 µg/mL (≈ 17.7 µM) | 25 µg/mL (≈ 71.2 µM) | 0.1 µg/mL (≈ 0.285 µM) |
| C=C(c1ccccc1OC(C)c1ccccc1)n1ccnc1 (stereo not given) | 6.2 µg/mL (≈ 21.4 µM) | 25 µg/mL (≈ 86.1 µM) | 0.1 µg/mL (≈ 0.344 µM) |
| CC(C)=C(c1cc(Cl)ccc1OCCCOc1ccc(Cl)cc1)n1ccnc1 | > 100 µg/mL | > 100 µg/mL | 3.1 µg/mL (≈ 7.43 µM) |
| C=C(c1cc(Cl)cc(Cl)c1OCc1ccccc1)n1ccnc1 | > 100 µg/mL | > 100 µg/mL | 3.1 µg/mL (≈ 8.98 µM) |
| C=C(c1ccccc1OCc1ccc([N+](=O)[O-])cc1)n1ccnc1 | 6.2 µg/mL (≈ 19.3 µM) | 12.5 µg/mL (≈ 38.9 µM) | 0.1 µg/mL (≈ 0.311 µM) |
| C=C(c1ccccc1OCCOc1ccccc1)n1ccnc1 | 12.5 µg/mL (≈ 40.8 µM) | 50 µg/mL (≈ 163 µM) | 0.1 µg/mL (≈ 0.326 µM) |
| CC=C(c1ccccc1OCc1ccc(Cl)cc1Cl)n1ccnc1 | 0.1 µg/mL (≈ 0.278 µM) | 12.5 µg/mL (≈ 34.8 µM) | 6.2 µg/mL (≈ 17.3 µM) |
| C=C(c1ccccc1OCc1ccc(C)cc1)n1ccnc1 | 3.1 µg/mL (≈ 10.7 µM) | 3.1 µg/mL (≈ 10.7 µM) | 0.1 µg/mL (≈ 0.344 µM) |
| C=C(c1ccccc1OCCC)n1ccnc1 | 1.6 µg/mL (≈ 7.01 µM) | 100 µg/mL (≈ 438 µM) | 0.1 µg/mL (≈ 0.438 µM) |
| C=C(c1ccc(Cl)cc1OC)n1ccnc1 | 100 µg/mL (≈ 426 µM) | > 100 µg/mL | 25 µg/mL (≈ 107 µM) |
| C=C(c1cc(Cl)ccc1OCCCC)n1ccnc1 | 0.4 µg/mL (≈ 1.45 µM) | 25 µg/mL (≈ 90.3 µM) | 0.2 µg/mL (≈ 0.723 µM) |
| C=C(c1ccccc1OC(CC)c1ccccc1)n1ccnc1 (stereo not given) | 3.1 µg/mL (≈ 10.2 µM) | 6.2 µg/mL (≈ 20.4 µM) | 0.1 µg/mL (≈ 0.329 µM) |

| Compound | MIC (Aspergillus fumigatus) | MIC (Candida albicans) | MIC (Trichophyton benhamiae) |
| --- | --- | --- | --- |
| CC(C)=C(c1ccccc1OCc1ccc(C)cc1)n1ccnc1 | 6.2 µg/mL (≈ 19.5 µM) | 25 µg/mL (≈ 78.5 µM) | 3.1 µg/mL (≈ 9.74 µM) |
| C=C(c1cc(Cl)ccc1OC(C)c1ccccc1)n1ccnc1 (stereo not given) | 6.3 µg/mL (≈ 19.4 µM) | 25 µg/mL (≈ 77 µM) | 0.1 µg/mL (≈ 0.308 µM) |
| C=C(c1ccccc1OC(C)c1ccc(OC)cc1)n1ccnc1 (stereo not given) | 12.5 µg/mL (≈ 39 µM) | 12.5 µg/mL (≈ 39 µM) | 0.4 µg/mL (≈ 1.25 µM) |
| C=C(c1cc(Cl)ccc1OC(C)c1cccc(Cl)c1)n1ccnc1 (stereo not given) | 12.5 µg/mL (≈ 34.8 µM) | 6.2 µg/mL (≈ 17.3 µM) | 0.1 µg/mL (≈ 0.278 µM) |
| CC=C(c1cc(Cl)ccc1OCc1ccccc1)n1ccnc1 | 3.1 µg/mL (≈ 9.54 µM) | 6.2 µg/mL (≈ 19.1 µM) | 0.2 µg/mL (≈ 0.616 µM) |
| CCC=C(c1cc(Cl)ccc1OCc1ccc(Cl)cc1)n1ccnc1 | 0.8 µg/mL (≈ 2.14 µM) | 6.2 µg/mL (≈ 16.6 µM) | 0.4 µg/mL (≈ 1.07 µM) |
| C=C(c1cc(Cl)ccc1OCCCc1ccccc1)n1ccnc1 | 1.6 µg/mL (≈ 4.72 µM) | 50 µg/mL (≈ 148 µM) | 0.2 µg/mL (≈ 0.59 µM) |
| C=C(c1cc(Cl)ccc1OCCC)n1ccnc1 | 0.8 µg/mL (≈ 3.04 µM) | 25 µg/mL (≈ 95.2 µM) | 0.1 µg/mL (≈ 0.381 µM) |
| C=C(c1c(Cl)ccc(Cl)c1OCc1ccc(Cl)cc1)n1ccnc1 | > 100 µg/mL | > 100 µg/mL | 12.5 µg/mL (≈ 32.9 µM) |
| C=C(c1ccccc1OCCCC)n1ccnc1 | 1.6 µg/mL (≈ 6.6 µM) | 25 µg/mL (≈ 103 µM) | 50 µg/mL (≈ 206 µM) |
| C=C(c1ccc(Cl)cc1OCc1ccc(Cl)cc1)n1ccnc1 | > 100 µg/mL | > 100 µg/mL | > 100 µg/mL |
| C=C(c1cc(Cl)ccc1OC)n1ccnc1 | 3.1 µg/mL (≈ 13.2 µM) | > 100 µg/mL | 0.4 µg/mL (≈ 1.7 µM) |
| C=C(c1ccccc1OC(CCC)c1ccccc1)n1ccnc1 (stereo not given) | 12.5 µg/mL (≈ 39.3 µM) | 12.5 µg/mL (≈ 39.3 µM) | 0.4 µg/mL (≈ 1.26 µM) |
| C=C(c1ccccc1OCc1ccc(Cl)c(Cl)c1)n1ccnc1 | 3.1 µg/mL (≈ 8.98 µM) | 25 µg/mL (≈ 72.4 µM) | 0.1 µg/mL (≈ 0.29 µM) |
| CC=C(c1cc(Cl)ccc1OCc1ccc(Cl)cc1)n1ccnc1 | 0.8 µg/mL (≈ 2.23 µM) | 3.1 µg/mL (≈ 8.63 µM) | 0.8 µg/mL (≈ 2.23 µM) |
| C=C(c1cc(Cl)ccc1OCCc1ccccc1)n1ccnc1 | 6.3 µg/mL (≈ 19.4 µM) | 50 µg/mL (≈ 154 µM) | 0.1 µg/mL (≈ 0.308 µM) |
| C=C(c1ccccc1OCc1ccc(OC)cc1)n1ccnc1 | 6.2 µg/mL (≈ 20.2 µM) | 25 µg/mL (≈ 81.6 µM) | 0.1 µg/mL (≈ 0.326 µM) |
| C=C(c1cc(Cl)cc(Cl)c1OCc1ccsc1Cl)n1ccnc1 | 50 µg/mL (≈ 130 µM) | > 100 µg/mL | 3.1 µg/mL (≈ 8.04 µM) |
| C=C(c1ccccc1OCCCOc1ccc(Cl)cc1)n1ccnc1 | 12.5 µg/mL (≈ 35.2 µM) | 12.5 µg/mL (≈ 35.2 µM) | 0.1 µg/mL (≈ 0.282 µM) |
| CC(C)=C(c1ccccc1OCCc1ccccc1)n1ccnc1 | 0.8 µg/mL (≈ 2.51 µM) | 50 µg/mL (≈ 157 µM) | 0.1 µg/mL (≈ 0.314 µM) |

| Compound | MIC (Aspergillus fumigatus) | MIC (Candida albicans) | MIC (Trichophyton benhamiae) |
| --- | --- | --- | --- |
| C=C(c1cc(Cl)cc(Cl)c1OCc1ccc(Cl)cc1)n1ccnc1 | > 100 µg/mL | > 100 µg/mL | 6.2 µg/mL (≈ 16.3 µM) |
| C=C(c1cc(Cl)ccc1OC(CCC)c1ccccc1)n1ccnc1 (stereo not given) | > 100 µg/mL | > 100 µg/mL | 0.8 µg/mL (≈ 2.27 µM) |
| CCC=C(c1cc(Cl)ccc1OCc1ccccc1)n1ccnc1 | 1.6 µg/mL (≈ 4.72 µM) | 6.2 µg/mL (≈ 18.3 µM) | 1.6 µg/mL (≈ 4.72 µM) |
| CC(C)=C(c1ccccc1OCc1ccc(Cl)cc1Cl)n1ccnc1 | 1.6 µg/mL (≈ 4.29 µM) | 12.5 µg/mL (≈ 33.5 µM) | 3.1 µg/mL (≈ 8.3 µM) |
| C=C(c1ccccc1OC)n1ccnc1 | 12.5 µg/mL (≈ 62.4 µM) | > 100 µg/mL | 1.6 µg/mL (≈ 7.99 µM) |
| CC(C)=C(c1cc(Cl)ccc1OCc1ccc(Cl)cc1)n1ccnc1 | 6.2 µg/mL (≈ 16.6 µM) | 6.2 µg/mL (≈ 16.6 µM) | 0.2 µg/mL (≈ 0.536 µM) |
| CC(C)=C(c1cc(Cl)ccc1OCc1ccc(C)cc1)n1ccnc1 | 12.5 µg/mL (≈ 35.4 µM) | 25 µg/mL (≈ 70.8 µM) | 1.6 µg/mL (≈ 4.53 µM) |
| C=C(c1ccccc1OCc1ccc(CC)cc1)n1ccnc1 | 25 µg/mL (≈ 82.1 µM) | 12.5 µg/mL (≈ 41.1 µM) | 0.1 µg/mL (≈ 0.329 µM) |
| C=C(c1ccccc1OCc1ccccc1)n1ccnc1 | 3.1 µg/mL (≈ 11.2 µM) | 12.5 µg/mL (≈ 45.2 µM) | 0.2 µg/mL (≈ 0.724 µM) |
| CC(C)=C(c1ccccc1OCCCc1ccccc1)n1ccnc1 | 1.6 µg/mL (≈ 4.81 µM) | 25 µg/mL (≈ 75.2 µM) | 0.2 µg/mL (≈ 0.602 µM) |
| CC(C)=C(c1ccccc1OCCCOc1ccc(Cl)cc1)n1ccnc1 | 6.2 µg/mL (≈ 16.2 µM) | 12.5 µg/mL (≈ 32.6 µM) | 1.6 µg/mL (≈ 4.18 µM) |
| C=C(c1cc(Cl)ccc1OCc1ccc(C)cc1)n1ccnc1 | 1.6 µg/mL (≈ 4.93 µM) | 25 µg/mL (≈ 77 µM) | 0.8 µg/mL (≈ 2.46 µM) |
| C=C(c1cc(Cl)ccc1OC(C)c1ccc(Cl)cc1)n1ccnc1 (stereo not given) | 12.5 µg/mL (≈ 34.8 µM) | 12.5 µg/mL (≈ 34.8 µM) | 0.1 µg/mL (≈ 0.278 µM) |
| C/C=C(\c1ccccc1OC(C)c1cccc(Cl)c1)n1ccnc1 (stereo not given) | 1.6 µg/mL (≈ 4.72 µM) | 3.1 µg/mL (≈ 9.15 µM) | 0.1 µg/mL (≈ 0.295 µM) |
| C=C(c1cc(Cl)ccc1OC(CC)c1ccccc1)n1ccnc1 (stereo not given) | 12.5 µg/mL (≈ 36.9 µM) | > 100 µg/mL | 0.1 µg/mL (≈ 0.295 µM) |
| CC(C)=C(c1ccccc1OCc1cccc(Cl)c1)n1ccnc1 | 3.1 µg/mL (≈ 9.15 µM) | 12.5 µg/mL (≈ 36.9 µM) | 3.1 µg/mL (≈ 9.15 µM) |
| C=C(c1ccccc1OCCCc1ccc(Cl)cc1)n1ccnc1 | 0.8 µg/mL (≈ 2.36 µM) | 12.5 µg/mL (≈ 36.9 µM) | 0.2 µg/mL (≈ 0.59 µM) |
| C=C(c1ccccc1OCC)n1ccnc1 | 3.1 µg/mL (≈ 14.5 µM) | > 100 µg/mL | 0.4 µg/mL (≈ 1.87 µM) |
| C=C(c1ccccc1OCCCc1ccccc1)n1ccnc1 | 3.1 µg/mL (≈ 10.2 µM) | 12.5 µg/mL (≈ 41.1 µM) | 0.1 µg/mL (≈ 0.329 µM) |
| CC=C(c1ccccc1OCc1cccc(Cl)c1)n1ccnc1 | 1.6 µg/mL (≈ 4.93 µM) | 6.2 µg/mL (≈ 19.1 µM) | 3.1 µg/mL (≈ 9.54 µM) |
